In brackets after ≈: the same amount, converted by molar mass.

Test [1] concerns Mycobacterium tuberculosis. The test can be described thus: Antitubercular activity against Mycobacterium tuberculosis H37Ra after 7 days. It is filed as functional. To be noted: 168 h.
Test [2] in a line: Selectivity index, ratio of IC50 for human THP1 cells to MIC for Mycobacterium tuberculosis. The test is classed as functional, THP-1.
For test [3], the system named is Mycobacterium tuberculosis. Briefly: Antitubercular activity against Mycobacterium tuberculosis H37Rv ATCC 25618 after 7 days. It is filed as functional. Particulars: 168 h.
For test [4], the system named is Mycobacterium tuberculosis. Briefly: Ratio of MBC to MIC for Mycobacterium tuberculosis H37Rv. The test is classed as functional. Summed up:
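H37Rv MBC obtained by subculturing MIC-assay cultures onto drug-free solid medium and counting CFU. The ratio relates this MBC to the MIC for the same strain.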

The subject of test [5] is Mycobacterium tuberculosis. The test can be described thus: Antitubercular activity against Mycobacterium tuberculosis H37Rv ATCC 25618 after 2 weeks. The test is classed as functional. Particulars: 336 h.
In test [6] the test system is Mycobacterium tuberculosis. Briefly: Antitubercular activity against drug-sensitive Mycobacterium tuberculosis by radiometric BACTEC460 method. It is filed as functional.

The term MIC denotes the smallest concentration in the dilution series that meets the test's criterion for growth inhibition. A low value points to inhibition by little substance. Consider `O[C@@H](CNCCNC[C@H](O)COC(c1ccco1)c1ccco1)COC(c1ccco1)c1ccco1`, for which the minimum inhibitory concentration (MIC) in test [1] amounted to 25 µM (≈ 12.5 µg/mL). Moreover, the Ratio in test [2] is >10.
One may read the MBC as the smallest concentration meeting the test's criterion for killing. Higher therefore signals less potent killing. With `Cc1ccc(C(OC[C@@H](O)CNCCNC[C@H](O)COC(c2ccc(C)cc2)c2ccc(C)cc2)c2ccc(C)cc2)cc1`, the minimal inhibitory concentration (MIC) in test [3] came out at 3.13 µg/mL; in test [1], 5.24 µM (≈ 3.13 µg/mL). In addition, the Ratio in test [4] is on record as 2; in test [2], >10. Further, in test [5], the minimum bactericidal concentration (MBC) is 6.25 µg/mL (≈ 10.5 µM).
In test [1], `O[C@H](CNCCNC[C@@H](O)COC(c1ccc(Br)cc1)c1ccc(Br)cc1)COC(c1ccc(Br)cc1)c1ccc(Br)cc1` showed a minimum inhibitory concentration (MIC) of 7.34 µM (≈ 6.29 µg/mL). The Ratio in test [2] is recorded as >10.
On the same counts, the results for `CCOc1ccc(C(OC[C@@H](O)CNCCNC[C@H](O)COC(c2ccc(OCC)cc2)c2ccc(OCC)cc2)c2ccc(OCC)cc2)cc1` are 8.72 µM (≈ 6.25 µg/mL) and >10.
The corresponding values for `COCOc1ccc(C(OC[C@H](O)CNCCNC[C@@H](O)COC(c2ccc(OCOC)cc2)c2ccc(OCOC)cc2)c2ccc(OCOC)cc2)cc1` are 8 µM (≈ 6.25 µg/mL) and >10.
`Cc1ccc(C(OC[C@H](O)CNCCNC[C@@H](O)COC(c2ccc(C)cc2)c2ccc(C)cc2)c2ccc(C)cc2)cc1`: the values for the MIC in test [3] and in test [1] were 3.13 µg/mL and 5.24 µM (≈ 3.13 µg/mL), respectively. For the same compound, the Ratio in test [4] is 2; in test [2] it was >10. Besides, the minimum bactericidal concentration (MBC) in test [5] stood at 6.25 µg/mL (≈ 10.5 µM).
Take `COc1ccc(C(OC[C@@H](O)CNCCNC[C@H](O)COC(c2ccc(OC)cc2)c2ccc(OC)cc2)c2ccc(OC)cc2)cc1`: the values for the minimal inhibitory concentration (MIC) in test [3] and in test [1] were 3.13 µg/mL and 4.73 µM (≈ 3.13 µg/mL), respectively. Further, the Ratio was 8 in test [4] and >10 in test [2]. In test [5], this compound displayed a minimum bactericidal concentration (MBC) of 25 µg/mL (≈ 37.8 µM).
For `COCOc1ccc(C(OC[C@@H](O)CNCCNC[C@H](O)COC(c2ccc(OCOC)cc2)c2ccc(OCOC)cc2)c2ccc(OCOC)cc2)cc1`, inhibition of growth in test [1] (MIC) required 8 µM (≈ 6.25 µg/mL). Moreover, the Ratio in test [2] is recorded as >10.
As to `O[C@@H](CNCCNC[C@H](O)COC(c1ccc(Br)cc1)c1ccc(Br)cc1)COC(c1ccc(Br)cc1)c1ccc(Br)cc1`, the figures for the MIC in test [3] and in test [1] were 3.13 µg/mL and 3.67 µM (≈ 3.14 µg/mL), respectively. The Ratio in test [4] is 8; in test [2], >10. The minimal bactericidal concentration (MBC) in test [5] turned out to be 25 µg/mL (≈ 29.2 µM).
In test [1], `CCOc1ccc(C(OC[C@H](O)CNCCNC[C@@H](O)COC(c2ccc(OCC)cc2)c2ccc(OCC)cc2)c2ccc(OCC)cc2)cc1` registered a minimum inhibitory concentration (MIC) of 8.72 µM (≈ 6.25 µg/mL). Besides, the Ratio in test [2] is given as >10.
On the same counts, the results for `CC(C)(C)c1ccc(C(OC[C@H](O)CNCCNC[C@@H](O)COC(c2ccc(C(C)(C)C)cc2)c2ccc(C(C)(C)C)cc2)c2ccc(C(C)(C)C)cc2)cc1` are 32.7 µM (≈ 25 µg/mL) and >10.
On the same counts, the results for `O[C@H](CNCCNC[C@@H](O)COC(c1ccco1)c1ccco1)COC(c1ccco1)c1ccco1` are 50 µM (≈ 25 µg/mL) and >10.
With `Cc1ccc(C(OC[C@@H](O)CN2CCN(C[C@H](O)COC(c3ccc(C)cc3)c3ccc(C)cc3)CC2)c2ccc(C)cc2)cc1`, in test [1], the MIC is 40.1 µM (≈ 25 µg/mL). For the same compound, in test [2], the Ratio is reported as >10.
On the same counts, the results for `O[C@@H](COC(c1ccc(Br)cc1)c1ccc(Br)cc1)CN1CCN(C[C@@H](O)COC(c2ccc(Br)cc2)c2ccc(Br)cc2)CC1` are 28.3 µM (≈ 25 µg/mL) and >10.
Turning to `Cc1ccc(C(OC[C@H](O)CN2CCN(C[C@@H](O)COC(c3ccc(C)cc3)c3ccc(C)cc3)CC2)c2ccc(C)cc2)cc1`, the minimum inhibitory concentration (MIC) in test [3] was 1.56 µg/mL; in test [6], 3.13 µg/mL (≈ 5.03 µM); in test [1] it was 2.5 µM (≈ 1.56 µg/mL). Further, the results for the Ratio in test [4] and in test [2] were 4 and 12, respectively. The same compound had an MBC in test [5] of 6.25 µg/mL (≈ 10 µM).
Turning to `Cc1ccc(C(OC[C@@H](O)CN2CCCN(C[C@H](O)COC(c3ccc(C)cc3)c3ccc(C)cc3)CC2)c2ccc(C)cc2)cc1`, the figures for the minimal inhibitory concentration (MIC) in test [3], in test [6] and in test [1] were 0.78 µg/mL, 0.78 µg/mL (≈ 1.22 µM) and 1.22 µM (≈ 0.777 µg/mL), respectively. In addition, the Ratio is 2 in test [4] and 30.77 in test [2]. In test [5], this compound displayed an MBC of 1.56 µg/mL (≈ 2.45 µM).
As to `CC(C)Oc1ccc(C(OC[C@@H](O)CNCCNC[C@H](O)COC(c2ccc(OC(C)C)cc2)c2ccc(OC(C)C)cc2)c2ccc(OC(C)C)cc2)cc1`, the MIC in test [1] was found to be 16.2 µM (≈ 12.5 µg/mL). Also, the Ratio in test [2] is on record as >10.
On the same counts, the results for `O[C@H](COC(c1ccc(Br)cc1)c1ccc(Br)cc1)CN1CCN(C[C@H](O)COC(c2ccc(Br)cc2)c2ccc(Br)cc2)CC1` are 28.3 µM (≈ 25 µg/mL) and >10.
The corresponding values for `O[C@H](CNCCNC[C@@H](O)COC(c1cccs1)c1cccs1)COC(c1cccs1)c1cccs1` are 22.1 µM (≈ 12.5 µg/mL) and >10.
On the same counts, the results for `COc1ccc(C(OC[C@H](O)CNCCNC[C@@H](O)COC(c2ccc(OC)cc2)c2ccc(OC)cc2)c2ccc(OC)cc2)cc1` are 9.46 µM (≈ 6.25 µg/mL) and >10.
In the case of `CC(C)Oc1ccc(C(OC[C@H](O)CNCCNC[C@@H](O)COC(c2ccc(OC(C)C)cc2)c2ccc(OC(C)C)cc2)c2ccc(OC(C)C)cc2)cc1`, inhibition of growth in test [1] (MIC) required 8.09 µM (≈ 6.25 µg/mL). For the same compound, the Ratio in test [2] is >10.
On the same counts, the results for `O[C@@H](CNCCNC[C@H](O)COC(c1cccs1)c1cccs1)COC(c1cccs1)c1cccs1` are 22.1 µM (≈ 12.5 µg/mL) and >10.
On the same counts, the results for `COc1ccc(C(OC[C@@H](O)CNCCNC[C@H](O)COC(c2ccc(OC)c(OC)c2)c2ccc(OC)c(OC)c2)c2ccc(OC)c(OC)c2)cc1OC` are 16 µM (≈ 12.5 µg/mL) and >10.
On the same counts, the results for `O[C@H](CNCCNC[C@@H](O)COC(c1ccc2c(c1)OCCO2)c1ccc2c(c1)OCCO2)COC(c1ccc2c(c1)OCCO2)c1ccc2c(c1)OCCO2` are 16.2 µM (≈ 12.5 µg/mL) and >10.
With `O[C@H](CNCCNC[C@@H](O)COC(c1ccc2c(c1)OCO2)c1ccc2c(c1)OCO2)COC(c1ccc2c(c1)OCO2)c1ccc2c(c1)OCO2`, the minimum inhibitory concentration (MIC) in test [1] came out at 17.4 µM (≈ 12.5 µg/mL). Besides, in test [2], the Ratio is listed as >10.
The corresponding values for `O[C@@H](CNCCNC[C@H](O)COC(c1ccc2c(c1)OCO2)c1ccc2c(c1)OCO2)COC(c1ccc2c(c1)OCO2)c1ccc2c(c1)OCO2` are 8.72 µM (≈ 6.25 µg/mL) and >10.
On the same counts, the results for `COc1ccc(C(OC[C@H](O)CNCCNC[C@@H](O)COC(c2ccc(OC)c(OC)c2OC)c2ccc(OC)c(OC)c2OC)c2ccc(OC)c(OC)c2OC)c(OC)c1OC` are 13.9 µM (≈ 12.5 µg/mL) and >10.
For `CC(C)(C)c1ccc(C(OC[C@@H](O)CNCCNC[C@H](O)COC(c2ccc(C(C)(C)C)cc2)c2ccc(C(C)(C)C)cc2)c2ccc(C(C)(C)C)cc2)cc1`, in test [1], the lowest concentration to inhibit growth (MIC) was 16.3 µM (≈ 12.5 µg/mL). Moreover, the Ratio in test [2] was >10.
For `Cc1ccc(C(OC[C@H](O)CN2CCCN(C[C@@H](O)COC(c3ccc(C)cc3)c3ccc(C)cc3)CC2)c2ccc(C)cc2)cc1`, the MIC in test [3] was determined as 0.78 µg/mL; in test [6] it was 0.78 µg/mL (≈ 1.22 µM); in test [1] it was 1.22 µM (≈ 0.777 µg/mL). For the same compound, the values for the Ratio in test [4] and in test [2] were 4 and 26.92, respectively. In addition, in test [5], the minimum bactericidal concentration (MBC) is 3.13 µg/mL (≈ 4.91 µM).
Turning to `CC[C@@H](CO)NCCN[C@@H](CC)CO` [ETHAMBUTOL], the minimal inhibitory concentration (MIC) in test [3] stood at 7.64 µM; in test [6] it was 3.13 µg/mL (≈ 15.3 µM). In test [5], the MBC was 3.13 µg/mL (≈ 15.3 µM).

The values above are taken from ChEMBL document CHEMBL1154196, “Synthesis and evaluation of (S,S)-N,N'-bis-[3-(2,2',6,6'-tetramethylbenzhydryloxy)-2-hydroxy-propyl]-ethylenediamine (S2824) analogs with anti-tuberculosis activity” (2009).
